The source made the active and inactive calls. No cut-off for these calls is given here.
Experiments:
HeLa [1] = experiment: Cytotoxicity against human HeLa cells assessed as reduction in cell viability incubated for 72 hrs under normoxia condition by MTT assay; assay type: cell-based
Summary of the method: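 HeLa cells, 5 × 10^3 per well, exposed 72 h at 37 °C in RPMI-1640 to a range of concentrations (compounds from 10 mM DMSO stocks). MTT (5 mg/mL in PBS) added for a further 2 h, formazan dissolved in DMSO, absorbance read at 595 nm. IC50 taken from semilogarithmic dose–response plots. Top concentration capped at 10 or 30 μM where solubility was poor.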

[2] = Solubility of the compound; assay type: physicochemical
[3] = target: Luciferin 4-monooxygenase (Photinus pyralis) (UniProt P08659); experiment: Inhibition of recombinant firefly luciferase at 1 uM incubated for 10 mins at 37 degree C by luminometric method
Summary of the method: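 Recombinant firefly luciferase (20 ng/µL stock in PBS) mixed with compound in DMSO/PBS and incubated 10 min at 37 °C. Luciferase assay reagent was then added and light emission read on a luminometer. Compound tested at 1 μM.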

HeLa [4] = experiment: Effect on HIF1alpha mRNA level in human HeLa cells at 30 uM incubated for 12 hrs under 1% O2 condition by qRT-PCR analysis; assay type: functional, cell-based
Summary of the method: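 HeLa cells, 1 × 10^6 per well, held 12 h with or without compound under normoxia or hypoxia. Total RNA extracted with a column kit. 1.0 µg RNA reverse transcribed with random primers, dNTPs and M-MLV at 40 °C for 50 min, then HIF-1α mRNA measured by RT-PCR.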

HeLa [5] = experiment: Inhibition of hypoxia-induced HIF1alpha accumulation in human HeLa cells at 1 to 30 uM incubated for 12 hrs under 1% O2 condition by Western blot analysis; assay type: functional, cell-based
Summary of the method: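 Lysates separated by SDS-PAGE, blotted to PVDF and probed with anti-HIF-1α and anti-tubulin antibodies. Detection used HRP-conjugated secondary antibody and chemiluminescent imaging.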

Luciferin 4-monooxygenase (Photinus pyralis), sequence (P08659 whole entry): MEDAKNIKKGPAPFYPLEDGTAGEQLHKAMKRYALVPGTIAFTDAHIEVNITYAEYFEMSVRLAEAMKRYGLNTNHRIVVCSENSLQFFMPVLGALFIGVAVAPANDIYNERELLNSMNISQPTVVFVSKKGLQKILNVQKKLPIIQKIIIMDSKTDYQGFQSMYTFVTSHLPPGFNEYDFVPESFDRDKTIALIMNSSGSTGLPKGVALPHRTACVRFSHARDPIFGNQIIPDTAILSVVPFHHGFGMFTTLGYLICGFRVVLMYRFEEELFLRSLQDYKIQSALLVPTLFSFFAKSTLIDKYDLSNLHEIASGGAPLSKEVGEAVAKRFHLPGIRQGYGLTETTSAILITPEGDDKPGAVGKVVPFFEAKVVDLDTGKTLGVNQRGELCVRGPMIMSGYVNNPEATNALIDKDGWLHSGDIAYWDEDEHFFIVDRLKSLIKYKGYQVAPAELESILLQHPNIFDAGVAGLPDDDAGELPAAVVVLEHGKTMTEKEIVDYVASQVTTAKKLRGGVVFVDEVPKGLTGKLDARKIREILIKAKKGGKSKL

Row | SMILES | solubility [2] | inhibition [3] | IC50 (HeLa [1]) | Activity (HeLa [4]) | inhibition (HeLa [5])
1 | O=C1c2ccccc2-c2cnn(-c3ccc(O)cc3)c21 |  |  | 2.2 µM |  | 
2 | OCc1ccc(-c2nn(Cc3ccccc3)c3ccccc23)o1 |  |  | 56 µM |  | 
3 | Cn1ncc2c1C(=O)c1ccccc1-2 |  |  | 49 µM |  | 
4 | O=C1c2ccccc2-c2cnn(-c3ccc(C(F)(F)F)cc3)c21 |  |  | > 100 µM |  | 
5 | O=C1c2ncccc2-c2cnn(-c3ccccc3)c21 |  |  | 52 µM |  | 

Further lines, with some results ahead:

Row | solubility [2] | inhibition [3] | SMILES | IC50 (HeLa [1]) | Activity (HeLa [4]) | inhibition (HeLa [5])
6 | > 10 µM |  | O=C1c2ccccc2-c2cnn(-c3ccccc3)c21 | > 10 µM |  | 
7 | > 10 µM | Active | COc1ccc(-n2ncc3c2C(=O)c2ccccc2-3)cc1 | > 10 µM |  | 
8 | > 30 µM |  | O=C1c2ccccc2-c2cn[nH]c21 | > 30 µM |  | 
9 | > 10 µM | inactive | Cc1ccc(-n2ncc3c2C(=O)c2ccccc2-3)cc1 | > 10 µM | inactive | Active
10 | > 30 µM |  | Cc1nn(-c2ccccc2)c2c1-c1ccccc1C2=O | > 30 µM |  | 
